Experimental findings from ChEMBL document CHEMBL1833883, “Synthesis and antiangiogenic activity of new silybin galloyl esters” (J Med Chem, 2011) are described below.

Data set [1] deals with HUVEC. Description: Antiangiogenic activity in HUVEC assessed as inhibition of tube formation at 50 uM after 6 hrs by Matrigel assay. It is filed as functional, cell-based. The note with it: Homo sapiens.
Data set [2] deals with HUVEC. Description: Cytotoxicity against HUVEC by LDH release assay. The data set is classed as cell-based. Particulars: human. The method, boiled down:
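Confluent HUVECs on gelatin-coated wells exposed overnight (16–20 h) to serial dilutions of compound in fresh EGM. Culture medium then sampled to measure LDH leakage.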

Data set [3] relates to HUVEC. As to the kind of experiment: Antiangiogenic activity in HUVEC assessed as inhibition of tube formation after 6 hrs by Matrigel assay relative to control. The note with it: Homo sapiens. The data set is classed as functional, cell-based. The method, boiled down:
(§1)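 Roughly 1 × 10⁴ HUVECs plated in EGM on polymerized Matrigel (9 mg/mL), with or without compound; 2-methoxyestradiol 10 μM as positive control. Three images per well taken at 40× magnification. Tube formation scored in a field of about 100 cells as (sprouting×1 + connected×2 + polygons×3)/total cells, and expressed as % of untreated control; p < 0.05 versus control.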

Data set [4] relates to HUVEC. As to the kind of experiment: Antiangiogenic activity in HUVEC assessed as inhibition of tube formation at 10 uM after 6 hrs by Matrigel assay relative to control. The data set is classed as functional. Particulars: Homo sapiens. The method, boiled down:
as §1

In data set [5] the test system is HUVEC. As to the kind of experiment: Antiproliferative activity against HUVEC assessed as inhibition of cell growth after 3 days by MTT assay. The data set is classed as functional, cell-based. The note with it: Homo sapiens, 72 h. The method, boiled down: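 4 × 10³ HUVECs incubated with serial dilutions of compound for 3 days. MTT (5 mg/mL, 10 μL) added and incubated 3 h at 37 °C; formazan dissolved in 1% NH₃ in DMSO and read at 540 nm. IC50 reported as mean ± SD of three independent experiments, each run in triplicate.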
(Tetrazolium assays rely on reduction of a dye to a coloured formazan, in cell work by metabolically active cells.)

Data set [6] can be described thus: Cytotoxicity against HUVEC assessed as cell viability at 100 uM after 16 hrs by MTT assay. The data set is classed as cell-based. The note with it: human, HUVEC cells; read-out: Activity. The method, boiled down:
(§2)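 Confluent HUVECs on gelatin-coated wells treated with serial dilutions of compound in fresh EGM for 16 h (overnight, 16–20 h). MTT added in medium at 1 mg/mL, 3 h at 37 °C; formazan dissolved in 1% NH₃/DMSO and absorbance read at 540 nm. IC50 reported as mean ± SD of three independent experiments, each run in triplicate.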

A short description of data set [7]: Cytotoxicity against HUVEC assessed as cell viability at concentration higher than IC50 after 16 hrs by MTT assay. It is filed as cell-based. The note with it: human, HUVEC cells; read-out: Activity. The procedure, abridged: as §2
In data set [8] the test system is HUVEC. As to the kind of experiment: Antiangiogenic activity in HUVEC assessed as inhibition of cell migration after 16 to 20 hrs by wound healing migration assay. It is filed as functional. The note with it: Homo sapiens. The method, boiled down: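 HUVECs (passages 2–6, isolated from umbilical cord by collagenase digestion, grown in EGM) as confluent monolayers; one 1-mm cell-free line scratched per well, cells washed twice with PBS, then given fresh EGM with or without compound. Wound photographed at time zero and after overnight (16–20 h) incubation at 37 °C. Minimal inhibitory concentration taken from reoccupation of the wound space.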

The subject of data set [9] is HUVEC. Description: Cytotoxicity against HUVEC assessed as cell viability after 16 hrs by MTT assay. The data set is classed as cell-based. The note with it: Homo sapiens. The procedure, abridged:
as §2

Data set [10] concerns HUVEC. As to the kind of experiment: Antiangiogenic activity in HUVEC assessed as inhibition of tube formation at 30 uM after 6 hrs by Matrigel assay relative to control. The data set is classed as functional. The note with it: Homo sapiens. The method, boiled down:
as §1

Data set [11] concerns HUVEC. As to the kind of experiment: Antiangiogenic activity in HUVEC assessed as inhibition of tube formation after 24 hrs by Matrigel assay. The data set is classed as functional. Particulars: Homo sapiens. The procedure, abridged: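 Matrigel (9 mg/mL) polymerized at 37 °C for at least 30 min. About 1 × 10⁴ HUVECs seeded in EGM with or without compound; 2-methoxyestradiol 10 μM as positive control. After 24 h, the minimal inhibitory concentration was taken as the lowest concentration at which no tubular structures formed.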

The subject of data set [12] is HUVEC. As to the kind of experiment: Antiangiogenic activity in HUVEC assessed as inhibition of tube formation at 20 uM after 6 hrs by Matrigel assay relative to control. The data set is classed as functional. Particulars: Homo sapiens. The procedure, abridged: as §1
Data set [13] concerns HUVEC. As to the kind of experiment: Antiangiogenic activity in HUVEC assessed as inhibition of tube formation up to 75 uM after 6 hrs by Matrigel assay. It is filed as functional, cell-based. Particulars: Homo sapiens. The procedure, abridged:
as §1

Data set [14] concerns HUVEC. Description: Antiangiogenic activity in HUVEC assessed as inhibition of tube formation at 10 uM after 6 hrs by Matrigel assay. It is filed as functional, cell-based. The note with it: Homo sapiens. The method, boiled down: as §1
The subject of data set [15] is HUVEC. Description: Antiangiogenic activity in HUVEC assessed as inhibition of tube formation at 75 uM after 6 hrs by Matrigel assay. It is filed as functional, cell-based. Particulars: Homo sapiens.

In brackets after ≈: the same amount, converted by molar mass. Activity calls are given as the source filed them.

Broadly, the inhibition is the relative decrease from the control value, in per cent. A word on the IC50: it is the concentration that inhibits the measured activity by half. As a reminder, the MIC is the smallest concentration in the dilution series that meets the test's criterion for growth inhibition. Consider `COc1cc([C@@H]2Oc3cc([C@H]4Oc5cc(OC(=O)c6cc(O)c(O)c(O)c6)cc(O)c5C(=O)[C@@H]4O)ccc3O[C@H]2CO)ccc1O`, for which the inhibition result in the data set on HUVEC [1] was “Active”. For the same molecule, the Activity entry with HUVEC [2] is recorded as “Non-toxic”. Moreover, the inhibition entry with HUVEC [3] was “Dose-dependent effect”. In addition, the inhibition at 10 µM in the data set with HUVEC [4] is 79.9%. For the same molecule, the concentration for half-maximal inhibition (IC50) with HUVEC [5] worked out at 4.29 µM; with HUVEC [9], 7.85 µM. The viability at 16 h, 100 µM in [6] was 40%. For the same molecule, the viability at 16 h in data set [7] worked out at 50%. In addition, the MIC in the data set with HUVEC [8] worked out at 10 µM (≈ 6.35 µg/mL).
For `COc1cc([C@H]2Oc3cc([C@H]4Oc5cc(OC(=O)c6cc(O)c(O)c(O)c6)cc(O)c5C(=O)[C@@H]4O)ccc3O[C@@H]2CO)ccc1O`, in the data set on HUVEC [1], the inhibition result was “Active”. The Activity result with HUVEC [2] was “Non-toxic”. The inhibition entry with HUVEC [3] is “Dose-dependent effect”. In addition, the inhibition at 10 µM in the data set with HUVEC [4] is 79.9%. For the same molecule, the IC50 in the data set on HUVEC [5] worked out at 6.06 µM; in the data set on HUVEC [9], 17.1 µM. Further, the viability at 16 h, 100 µM in data set [6] amounted to 40%. Moreover, the viability at 16 h in data set [7] was determined as 50%. Besides, the MIC with HUVEC [8] stood at 10 µM (≈ 6.35 µg/mL).
In the case of `COc1cc([C@H]2Oc3cc([C@H]4Oc5cc(O)cc(O)c5C(=O)[C@@H]4O)ccc3O[C@@H]2CO)ccc1O` [SILYBIN A], the Activity entry with HUVEC [2] is on record as “Non-toxic”. Moreover, the IC50 is 8.83 µM with HUVEC [5] and 62.3 µM in the data set with HUVEC [9].
On to `COc1cc(C2Oc3cc([C@H]4Oc5cc(O)cc(O)c5C(=O)[C@@H]4O)ccc3OC2CO)ccc1OC(=O)c1cc(O)c(O)c(O)c1` (some centres undefined), for which, in the data set on HUVEC [10], the inhibition at 30 µM was 49.5%. In addition, in the data set on HUVEC [2], the Activity entry was “Non-toxic”. The IC50 was found to be 10.3 µM in the data set on HUVEC [5] and 35.4 µM in the data set on HUVEC [9]. The MIC with HUVEC [11] is 60 µM (≈ 38.1 µg/mL); in the data set on HUVEC [8], 20 µM (≈ 12.7 µg/mL). Also, in the data set with HUVEC [12], the inhibition at 20 µM was 94.5%.
Regarding `COc1cc([C@@H]2Oc3cc([C@H]4Oc5cc(O)cc(O)c5C(=O)[C@@H]4O)ccc3O[C@H]2CO)ccc1O` [SILYBIN B], the Activity entry in the data set on HUVEC [2] is listed as “Non-toxic”. Moreover, the IC50 with HUVEC [5] came out at 6.49 µM; in the data set with HUVEC [9] it was 60.5 µM.
As to `COc1cc(C2Oc3cc([C@H]4Oc5cc(O)cc(O)c5C(=O)[C@@H]4O)ccc3OC2COC(=O)c2cc(O)c(O)c(O)c2)ccc1O` (some centres undefined), in the data set with HUVEC [2], the Activity entry is listed as “Non-toxic”. Further, the figures for the half-inhibitory concentration (IC50) in the data set with HUVEC [5] and in the data set on HUVEC [9] were 11.6 µM and 55 µM, respectively. For the same molecule, the MIC was 75 µM (≈ 47.6 µg/mL) in the data set on HUVEC [11] and 20 µM (≈ 12.7 µg/mL) in the data set on HUVEC [8].
In the case of `COc1cc(C2Oc3cc([C@H]4Oc5cc(OC(=O)c6cc(O)c(O)c(O)c6)cc(O)c5C(=O)[C@@H]4O)ccc3OC2CO)ccc1O` (some centres undefined), in the data set with HUVEC [1], the inhibition entry is “Active”. Besides, the Activity entry in the data set with HUVEC [2] is listed as “Non-toxic”. Besides, the inhibition entry in the data set with HUVEC [3] was “Dose-dependent effect”. In addition, in the data set on HUVEC [4], the inhibition at 10 µM was found to be 79.9%. The IC50 stood at 4.75 µM in the data set on HUVEC [5] and 9.21 µM with HUVEC [9]. Besides, the viability at 16 h, 100 µM in [6] stood at 40%. For the same molecule, the MIC with HUVEC [11] was found to be 25 µM (≈ 15.9 µg/mL); with HUVEC [8], 10 µM (≈ 6.35 µg/mL). Further, the viability at 16 h in data set [7] came to 50%.
Turning to `COc1cc(C2Oc3cc([C@H]4Oc5cc(O)cc(O)c5C(=O)[C@@H]4OC(=O)c4cc(O)c(O)c(O)c4)ccc3OC2CO)ccc1O` (some centres undefined), the Activity result in the data set on HUVEC [2] was “Non-toxic”. For the same molecule, the IC50 in the data set with HUVEC [5] amounted to 12.3 µM; in the data set with HUVEC [9] it was 65 µM. In addition, the minimum inhibitory concentration (MIC) with HUVEC [11] stood at 75 µM (≈ 47.6 µg/mL); in the data set on HUVEC [8], 50 µM (≈ 31.7 µg/mL). Also, the inhibition entry in the data set on HUVEC [13] was “inactive”.
Regarding `COc1cc2c(cc1O)CC[C@@H]1[C@@H]2CC[C@]2(C)[C@@H](O)CC[C@@H]12`, the inhibition result in the data set with HUVEC [14] is “Active”.
`COc1cc(C2Oc3cc([C@H]4Oc5cc(O)cc(O)c5C(=O)[C@@H]4O)ccc3OC2CO)ccc1O` (mixture of isomers) [SILIBININ]: in the data set with HUVEC [15], the inhibition result was “Active”. Moreover, the Activity entry with HUVEC [2] is recorded as “Non-toxic”. Also, the results for the IC50 in the data set on HUVEC [5] and in the data set with HUVEC [9] were 9.99 µM and 72.6 µM, respectively. The MIC in the data set with HUVEC [11] was determined as 75 µM; in the data set with HUVEC [8] it was 50 µM.
